Source: ChEMBL document CHEMBL1275521, “Fluoroquinolone enhances the mutation frequency for meropenem-selected carbapenem resistance in Pseudomonas aeruginosa, but use of the high-potency drug doripenem inhibits mutant formation” (2008)
Values after ≈ are worked out from the molar mass of the structure shown.

Columns and labels:
Pseudomonas aeruginosa [1] = assay: Antimicrobial activity against wild-type Pseudomonas aeruginosa GP61 after 18 hrs by agar dilution method; assay type: functional
In short: (§1)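 MICs by agar dilution following CLSI guidelines; plates incubated 18 h at 37°C.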

Pseudomonas aeruginosa [2] = assay: Antimicrobial activity against Pseudomonas aeruginosa GP62KT41 harboring oprD gene after 18 hrs by agar dilution method; assay type: functional
In short: (§2)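 Carbapenem-resistant mutants were isolated on carbapenem-containing AB3 agar after 10^6-fold dilution and broth culture, with or without ciprofloxacin or ofloxacin. Randomly picked colonies were checked for MIC by agar dilution following CLSI guidelines, with 18 h incubation at 37°C. PAO1KTL and PAO1KTS came from meropenem selection without fluoroquinolone.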

Pseudomonas aeruginosa [3] = assay: Antimicrobial activity against wild-type Pseudomonas aeruginosa GP62 after 18 hrs by agar dilution method; assay type: functional; in short: as §1
Pseudomonas aeruginosa [4] = assay: Antimicrobial activity against Pseudomonas aeruginosa GP37KT31 harboring oprD gene after 18 hrs by agar dilution method; assay type: functional; in short: as §2
Pseudomonas aeruginosa [5] = assay: Antimicrobial activity against wild-type Pseudomonas aeruginosa GP37 after 18 hrs by agar dilution method; assay type: functional; in short: as §1
Pseudomonas aeruginosa [6] = assay: Antimicrobial activity against Pseudomonas aeruginosa GP20KT21 harboring oprD gene after 18 hrs by agar dilution method; assay type: functional; in short: as §2
Pseudomonas aeruginosa [7] = assay: Antimicrobial activity against wild-type Pseudomonas aeruginosa GP20 after 18 hrs by agar dilution method; assay type: functional; in short: as §1
Pseudomonas aeruginosa [8] = assay: Antimicrobial activity against Pseudomonas aeruginosa GP4KT111 harboring oprD,mexAB-oprM gene after 18 hrs by agar dilution method; assay type: functional
Pseudomonas aeruginosa [9] = assay: Antimicrobial activity against wild-type Pseudomonas aeruginosa GP4 after 18 hrs by agar dilution method; assay type: functional; in short: as §1
Pseudomonas aeruginosa [10] = assay: Antimicrobial activity against Pseudomonas aeruginosa PAO1 SO20 harboring mexAB-oprM gene after 18 hrs by agar dilution method; assay type: functional
Pseudomonas aeruginosa [11] = assay: Antimicrobial activity against Pseudomonas aeruginosa PAO1 IPM46 harboring oprD gene after 18 hrs by agar dilution method; assay type: functional
Pseudomonas aeruginosa [12] = assay: Antimicrobial activity against Pseudomonas aeruginosa PAO1 KTS harboring mexAB-oprM gene after 18 hrs by agar dilution method; assay type: functional; in short: as §2
Pseudomonas aeruginosa [13] = assay: Antimicrobial activity against Pseudomonas aeruginosa PAO1 KTL1 harboring oprD, mexAB-oprM gene after 18 hrs by agar dilution method; assay type: functional
Pseudomonas aeruginosa [14] = assay: Antimicrobial activity against Pseudomonas aeruginosa PAO1 after 18 hrs by agar dilution method; assay type: functional; in short: as §1
Pseudomonas aeruginosa [15] = assay: Antimicrobial activity against Pseudomonas aeruginosa PAO1 KTL harboring oprD gene after 18 hrs by agar dilution method; assay type: functional; in short: as §2
Pseudomonas aeruginosa [16] = assay: Antimicrobial activity against Pseudomonas aeruginosa GP61KT51 harboring oprD,mexAB-oprM gene after 18 hrs by agar dilution method; assay type: functional
Pseudomonas aeruginosa [17] = assay: Antimicrobial activity against Pseudomonas aeruginosa GP4KT11 harboring oprD gene after 18 hrs by agar dilution method; settings: GP4KT11, 18 h
Pseudomonas aeruginosa [18] = assay: Antimicrobial activity against Pseudomonas aeruginosa GP4KT111 harboring oprD gene after 18 hrs by agar dilution method; assay type: functional; settings: GP4KT11

| Molecule | MIC (Pseudomonas aeruginosa [1]; GP61, 18 h) [µg/mL] | MIC (Pseudomonas aeruginosa [2]; GP62KT41, 18 h) [µg/mL] | MIC (Pseudomonas aeruginosa [3]; GP62, 18 h) [µg/mL] | MIC (Pseudomonas aeruginosa [4]; GP37KT31, 18 h) [µg/mL] | MIC (Pseudomonas aeruginosa [5]; GP37, 18 h) [µg/mL] | MIC (Pseudomonas aeruginosa [6]; GP20KT21, 18 h) [µg/mL] | MIC (Pseudomonas aeruginosa [7]; GP20, 18 h) [µg/mL] | MIC (Pseudomonas aeruginosa [8]; GP4KT111, 18 h) [µg/mL] | MIC (Pseudomonas aeruginosa [9]; GP4, 18 h) [µg/mL] | MIC (Pseudomonas aeruginosa [10]; PAO1 SO20, 18 h) [µg/mL] | MIC (Pseudomonas aeruginosa [11]; PAO1 IPM46, 18 h) [µg/mL] | MIC (Pseudomonas aeruginosa [12]) [µg/mL] | MIC (Pseudomonas aeruginosa [13]; PAO1 KTL1, 18 h) [µg/mL] | MIC (Pseudomonas aeruginosa [14]; PAO1, 18 h) [µg/mL] | MIC (Pseudomonas aeruginosa [15]) [µg/mL] | MIC (Pseudomonas aeruginosa [16]; GP61KT51, 18 h) [µg/mL] | MIC (Pseudomonas aeruginosa [17]) [µg/mL] | other results |
| --- | --- | --- | --- | --- | --- | --- | --- | --- | --- | --- | --- | --- | --- | --- | --- | --- | --- | --- |
| CC(C)(O/N=C(\C(=O)N[C@@H]1C(=O)N2C(C(=O)[O-])=C(C[n+]3ccccc3)CS[C@H]12)c1csc(N)n1)C(=O)O [CEFTAZIDIME] | 3.1 (≈ 5.67 µM) | 1.6 (≈ 2.93 µM) | 1.6 (≈ 2.93 µM) | 1.6 (≈ 2.93 µM) | 1.6 (≈ 2.93 µM) | 1.6 (≈ 2.93 µM) | 1.6 (≈ 2.93 µM) | 6.3 (≈ 11.5 µM) | 1.6 (≈ 2.93 µM) | 6.3 (≈ 11.5 µM) | 1.6 (≈ 2.93 µM) | 6.3 (≈ 11.5 µM) | 6.3 (≈ 11.5 µM) | 1.6 (≈ 2.93 µM) | 1.6 (≈ 2.93 µM) | 12.5 (≈ 22.9 µM) | 1.6 (≈ 2.93 µM) |  |
| O=C(O)c1cn(C2CC2)c2cc(N3CCNCC3)c(F)cc2c1=O [CIPROFLOXACIN] | 0.2 (≈ 0.604 µM) | 0.2 (≈ 0.604 µM) | 0.2 (≈ 0.604 µM) | 0.2 (≈ 0.604 µM) | 0.2 (≈ 0.604 µM) | 0.2 (≈ 0.604 µM) | 0.2 (≈ 0.604 µM) | 0.8 (≈ 2.41 µM) | 0.2 (≈ 0.604 µM) | 0.8 (≈ 2.41 µM) | 0.2 (≈ 0.604 µM) | 0.8 (≈ 2.41 µM) | 0.8 (≈ 2.41 µM) | 0.2 (≈ 0.604 µM) | 0.2 (≈ 0.604 µM) | 0.8 (≈ 2.41 µM) | 0.2 (≈ 0.604 µM) |  |
| C[C@@H](O)[C@H]1C(=O)N2C(C(=O)O)=C(S[C@@H]3CN[C@H](CNS(N)(=O)=O)C3)[C@H](C)[C@H]12 [DORIPENEM] | 0.8 (≈ 1.9 µM) | 0.8 (≈ 1.9 µM) | 0.1 (≈ 0.238 µM) | 1.6 (≈ 3.8 µM) | 0.2 (≈ 0.476 µM) | 1.6 (≈ 3.8 µM) | 0.2 (≈ 0.476 µM) | 3.1 (≈ 7.37 µM) | 0.2 (≈ 0.476 µM) | 0.4 (≈ 0.951 µM) | 0.8 (≈ 1.9 µM) | 0.4 (≈ 0.951 µM) | 1.6 (≈ 3.8 µM) | 0.2 (≈ 0.476 µM) | 0.8 (≈ 1.9 µM) | 1.6 (≈ 3.8 µM) | 1.6 (≈ 3.8 µM) |  |
| C[C@@H](O)[C@H]1C(=O)N2C(C(=O)O)=C(SCCNC=N)C[C@H]12 [IMIPENEM ANHYDROUS] | 6.3 (≈ 21 µM) | 12.5 (≈ 41.8 µM) | 0.8 (≈ 2.67 µM) | 12.5 (≈ 41.8 µM) | 0.8 (≈ 2.67 µM) | 12.5 (≈ 41.8 µM) | 0.8 (≈ 2.67 µM) | 12.5 (≈ 41.8 µM) | 0.8 (≈ 2.67 µM) | 0.8 (≈ 2.67 µM) | 12.5 (≈ 41.8 µM) | 0.8 (≈ 2.67 µM) | 12.5 (≈ 41.8 µM) | 0.8 (≈ 2.67 µM) | 12.5 (≈ 41.8 µM) | 6.3 (≈ 21 µM) | 12.5 (≈ 41.8 µM) |  |
| C[C@@H](O)[C@H]1C(=O)N2C(C(=O)O)=C(S[C@@H]3CN[C@H](C(=O)N(C)C)C3)[C@H](C)[C@H]12 [MEROPENEM] | 1.6 (≈ 4.17 µM) | 3.1 (≈ 8.08 µM) | 0.2 (≈ 0.522 µM) | 3.1 (≈ 8.08 µM) | 0.2 (≈ 0.522 µM) | 3.1 (≈ 8.08 µM) | 0.2 (≈ 0.522 µM) | 12.5 (≈ 32.6 µM) | 0.2 (≈ 0.522 µM) | 1.6 (≈ 4.17 µM) | 1.6 (≈ 4.17 µM) | 1.6 (≈ 4.17 µM) | 6.3 (≈ 16.4 µM) | 0.2 (≈ 0.522 µM) | 1.6 (≈ 4.17 µM) | 6.3 (≈ 16.4 µM) | 3.1 (≈ 8.08 µM) |  |
| CC1COc2c(N3CCN(C)CC3)c(F)cc3c(=O)c(C(=O)O)cn1c23 (stereo unspecified) [OFLOXACIN] | 1.6 (≈ 4.43 µM) | 1.6 (≈ 4.43 µM) | 1.6 (≈ 4.43 µM) | 1.6 (≈ 4.43 µM) | 1.6 (≈ 4.43 µM) | 1.6 (≈ 4.43 µM) | 1.6 (≈ 4.43 µM) | 6.3 (≈ 17.4 µM) | 1.6 (≈ 4.43 µM) | 3.1 (≈ 8.58 µM) | 0.8 (≈ 2.21 µM) | 3.1 (≈ 8.58 µM) | 3.1 (≈ 8.58 µM) | 0.8 (≈ 2.21 µM) | 0.8 (≈ 2.21 µM) | 6.3 (≈ 17.4 µM) | 1.6 (≈ 4.43 µM) |  |
| CCN1CCN(C(=O)N[C@@H](C(=O)N[C@@H]2C(=O)N3[C@@H]2SC(C)(C)[C@@H]3C(=O)O)c2ccccc2)C(=O)C1=O [PIPERACILLIN] | 3.1 (≈ 5.99 µM) | 100 (≈ 193 µM) | 100 (≈ 193 µM) | 100 (≈ 193 µM) | 100 (≈ 193 µM) | 100 (≈ 193 µM) | 100 (≈ 193 µM) | 200 (≈ 386 µM) | 100 (≈ 193 µM) | 12.5 (≈ 24.2 µM) | 3.1 (≈ 5.99 µM) | 12.5 (≈ 24.2 µM) | 12.5 (≈ 24.2 µM) | 3.1 (≈ 5.99 µM) | 3.1 (≈ 5.99 µM) | 12.5 (≈ 24.2 µM) | 100 (≈ 193 µM) |  |
| GENTAMICIN |  |  |  |  |  |  |  |  |  |  |  | 1.6 |  |  | 1.6 |  |  | MIC (Pseudomonas aeruginosa [1]): 1.6 µg/mL; MIC (Pseudomonas aeruginosa [2]): 1.6 µg/mL; MIC (Pseudomonas aeruginosa [3]): 1.6 µg/mL; MIC (Pseudomonas aeruginosa [4]): 100 µg/mL; MIC (Pseudomonas aeruginosa [5]): 100 µg/mL; MIC (Pseudomonas aeruginosa [6]): 3.1 µg/mL; MIC (Pseudomonas aeruginosa [7]): 3.1 µg/mL; MIC (Pseudomonas aeruginosa [8]): 100 µg/mL; MIC (Pseudomonas aeruginosa [18]): 100 µg/mL; MIC (Pseudomonas aeruginosa [9]): 100 µg/mL; MIC (Pseudomonas aeruginosa [10]): 1.6 µg/mL; MIC (Pseudomonas aeruginosa [11]): 1.6 µg/mL; MIC (Pseudomonas aeruginosa [13]): 1.6 µg/mL; MIC (Pseudomonas aeruginosa [14]): 1.6 µg/mL; MIC (Pseudomonas aeruginosa [16]): 1.6 µg/mL |
